# ARFGAP1 inhibitor: inhibits rat ARF GTPase activating protein 1; Arfgap1-stimulated ARF1 GTP hydrolysis, GDP FP detection; inhibition, % at 16.5 µM; hit rate 0.26% among 360,000;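 active = inhibition above a per-plate limit, mean inhibition of low control wells plus 3 SD, cut at about 25% in these data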;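 note: 0% = DMSO wells with enzyme and 100% = wells lacking Arfgap1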
#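 material = rat Arfgap1 catalytic domain, aa 1-136 | also added = human ARF1(Δ1-17)-GTP substrate | compound dosing = one concentration, 16.5 µM, DMSO 1.26% | times = GTP hydrolysis reaction 2 h at 25 °C | measured by = FP, GDP Alexa 633 tracer displaced from anti-GDP antibody, 620/688 nm | evaluation = percent inhibition of Arfgap1-stimulated GTP hydrolysis | replication = single well per compound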
# CendR NRP1 mod: alters CendR peptide binding to human NRP-1 | hit rate 0.85% among 360,000 | FAM-RPARPAR peptide binding to NRP-1, fluorescence polarization | O14786 | inhibition, % at 25 µM;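 active = inhibition or corrected inhibition above about 18%, plus a signal ratio from 0.5 to 1.5, limit read from the data, passing the limit was not always enough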
# V-ATPase pHluor: alters yeast V-ATPase proton transport; response, % at 10 µM; S. cerevisiae, pHLuorin cytosolic pH fluorescence; hit rate 0.37% among 350,000; in the data active = response mostly above about 7.3%, no sharp cut-off; inactive = mostly below about 5.4%; note: actives read high
# ASAP1 inh: blocks human ASAP1-stimulated Arf1 GTP hydrolysis; inhibition, % at 16.5 µM; Q9ULH1; hit rate 0.19% among 360,000; GDP FP detection; in the data active = inhibition above about 25%;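 note: 0% = vehicle with enzyme and substrate and 100% = no enzyme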
# Exocytosis inh: blocks lytic granule exocytosis; TALL-104 LAMP-1 surface exposure, flow cytometry; cells stimulated with thapsigargin and PMA; inhibition, % at 10 µM; hit rate 0.66% among 360,000; AID 651702;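 active = inhibition above about 55%, limit read from the data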
# An asterisk follows results filed as active; . = no result shown. Hits are enriched below; roughly 2.2% of the tested compounds scored in any of these assays.
SMILES,ARFGAP1 inhibitor,CendR NRP1 mod,V-ATPase pHluor,ASAP1 inh,Exocytosis inh
C[n+]1c(-c2ccccc2)c2cc(N)ccc2c2ccc(N)cc21,0,56*,4,1,5
O=C1NC(=O)C(=Cc2ccc(-c3cc(Cl)ccc3[N+](=O)[O-])o2)C(=O)N1,-6,-58,4,-4,61*
COC1=CC(=O)[C@]2(C=C1OC)OC[C@@H]1Oc3c(ccc4c3C=CC(C)(C)O4)C(=O)[C@@H]12,13,.,.,2,.
COc1nc2ccccc2nc1N1CC1,-3,11,.,-2,-8
C=CCNC(=S)N1Cc2ccccc2-n2nncc2C1,-1,0,-3,7,11
c1cc2c(cc1[C@H]1OCC3C1CO[C@@H]3c1ccc3c(c1)OCO3)OCO2 (some centres not stated),13,13,5,-11,4
Cc1ccc2c(c1)C1C[N+](C)(CC(=O)c3ccc(Cl)cc3Cl)CCC1N2C(=O)c1ccc(F)cc1 (configuration not stated),-8,8,1,12,-1
O=P(CN1CCN(c2ccccc2)CC1)(N1CCCCC1)N1CCCCC1,11,34*,-4,-1,-6
COC(=O)C1=C(c2ccc(F)cc2F)C[C@@H]2CC[C@H]1N2C(=O)N1CCCC1,-3,28*,1,-3,8
O=C1NC(=S)NC(=O)C1=Cc1ccc(Br)s1,-1,-106,4,-3,72*
CC1(C(=O)O)CCCC2(C)c3cc(O)ccc3CCC12 (configuration not stated),-6,34*,-1,-1,-23
Cc1cc(N2CCNC[C@H]2C)ccc1N1CC[C@@H](O)C1,1,.,.,-5,.
C[C@@H]1NCCc2cc(O)c(O)cc21,-8,1,-1,0,2
CC[C@@H]1C[C@H]2CC[C@H](O2)[C@H](C)C(=O)O[C@@H](C)C[C@@H]2CC[C@@H](O2)[C@@H](C)C(=O)O[C@H](C)C[C@H]2CC[C@H](O2)[C@H](C)C(=O)O[C@@H](C)C[C@@H]2CC[C@@H](O2)[C@@H](C)C(=O)O1,.,.,.,8,.
O=C1NC(=O)C(=Cc2cc3c(cc2[N+](=O)[O-])OCO3)C(=O)N1,-5,-6,-2,3,1
O=C(CCc1ccccc1)N1Cc2cc(-c3ccccc3)ccc2-n2nncc2C1,-15,19,.,9,-4
CC1(C)CN=C(Nc2ccc(F)c(Cl)c2)S1,3,27*,-3,3,-2
CC1=C(O)C(=O)C=C2C1=CC=C1C2(C)CCC2(C)C3CC(C)(C(=O)O)CCC3(C)CCC12C (configuration not stated),3,-13,-3,-16,106*
COC(=O)C1C(c2ccc(Cl)cc2)CC2CCC1N2C (configuration not stated),-3,.,.,3,.
CCN1CCN(S(=O)(=O)c2ccc(Cl)nc2)CC1,1,28*,10,1,2
O=C(NCCN1CCC2(CC1)C(=O)NCN2c1ccccc1)c1cccc(F)c1,0,.,.,3,.
CC(C)c1ccc(C2NCc3ccccc3-n3cccc32)cc1 (configuration not stated),2,-3,-2,1,39
Cc1ccc(Cn2cc(C=O)c3ccccc32)cc1,-4,8,-1,0,-2
CC12CCC3c4ccc(OP(=O)(N5CC5)N5CC5)cc4CCC3C1CCC2=O (configuration not stated),-15,26*,-2,10,12
O=C(NCCN1CCC2(CC1)C(=O)NCN2c1ccccc1)c1ccc(F)c(F)c1,2,.,.,0,.
SMILES,ARFGAP1 inhibitor,CendR NRP1 mod,V-ATPase pHluor,ASAP1 inh,Exocytosis inh
NCC(O)c1cc(O)c(O)cc1F (configuration not stated),-5,5,1,-15,-5
COc1ccc(Oc2c(C)oc3cc(OC(=O)N(C)C)ccc3c2=O)cc1,2,18,-1,0,-6
COC1CCC(OC2CC(C3(C)CCC4(CC(O)C(C)C(C(C)/C=C(\C)C(=O)C(C)CC(C)C(=O)O)O4)O3)OC3(OC(C4OC(O)(CO)C(C)CC4C)CC3C)C2C)OC1C (configuration not stated),-4,18,-3,-10,78*
CCOC(=O)c1ccccc1C(=O)OCC,2,44*,-4,4,2
CCN(CC)C(=O)c1ccc(NC(=O)c2cc(S(=O)(=O)N3CCCCCC3)ccc2OC)cc1,-4,1,0,6,11
COC(=O)C1=C(c2ccc(F)cc2F)C[C@@H]2CC[C@H]1N2C(=O)N1CCCCC1,0,22*,3,-10,3
COc1ccc(C(O)CNC(C)C)c(F)c1OC (configuration not stated),14,1,27*,3,5
CN1CCc2cc3c(c4c2C1Cc1ccccc1-4)OCO3 (configuration not stated),5,51*,0,5,80*
COC(=O)C1=C(c2ccc3ccccc3c2)C[C@@H]2CC[C@H]1N2C(=O)NCCNC(C)=O,.,3,1,.,-3
COC(=O)C1C(C(=O)O)C2(Cl)C(Cl)=C(Cl)C1(Cl)C2(Cl)Cl (configuration not stated),3,2,2,-11,9
CN(CC1COc2ccccc2O1)c1nc(-c2cccnc2)nc2ccccc12 (configuration not stated),-22,-3,3,4,87*
O=C1NC(=O)C(=Cc2ccccc2[N+](=O)[O-])C(=O)N1,6,25*,0,-12,-7
O=C1NC(=O)C(=Cc2ccc(-c3ccccc3[N+](=O)[O-])o2)C(=O)N1,2,-15,2,4,76*
COC(=O)C1=C(c2ccc(OCc3ccccc3)cc2)C[C@@H]2CC[C@H]1N2C(=O)NCc1ccccc1C(F)(F)F,-6,-1,0,18,5
COc1ccc(CNCCc2ccc(Cl)cc2)c(OC)c1OC,7,2,2,1,32
O=C(CCc1ccccc1)N1Cc2cc(N3CCOCC3)ccc2-n2nncc2C1,-3,6,.,-4,-4
CC(C)(C)n1cc(C(=O)c2ccccc2)cc1-c1ccccc1,-13,21*,0,-16,20
CN1CCC(N(C)c2nc(-c3ccc([N+](=O)[O-])cc3)nc3ccccc23)CC1,5,10,-2,11,17
CN(C)C(CNC(=O)Cc1c(Cl)cccc1Cl)c1ccccc1 (configuration not stated),2,26*,3,5,1
CCN(CC)C(=O)c1ccc(NC(=O)COc2ccc([N+](=O)[O-])cc2Cl)cc1,1,31*,3,5,-1
Cn1cccc1/C=C1/C(=O)NC(=S)N(Cc2ccc(F)cc2)C1=O,9,-13,1,7,58*
CCC1C2Cc3ccc(O)cc3C1(CC)CCN2C (configuration not stated),10,32*,-2,-3,2
CCOc1ccc(C(C)=O)cc1Cc1c(O)[nH]c(=S)[nH]c1=O,6,8,-2,20,-4
CC(C)(C)n1nnnc1C(c1ccnc2ccccc12)N1CCC2(CC1)C(=O)NCN2c1ccccc1 (configuration not stated),1,36*,.,-9,0
